Laboratory results published in ChEMBL document CHEMBL1821613, “Synthesis and evaluation of 5-substituted 2'-deoxyuridine monophosphate analogues as inhibitors of flavin-dependent thymidylate synthase in Mycobacterium tuberculosis” (J Med Chem, 2011).

Tests used:
[1] = target: T1, Flavin-dependent thymidylate synthase (Mycobacterium tuberculosis) (UniProt P9WG57); experiment: Inhibition of Mycobacterium tuberculosis ThyX-mediated dTMP synthesis using [5-3H]dUMP as substrate at 50 uM after 10 mins by liquid scintillation counting
T1 sequence (whole entry): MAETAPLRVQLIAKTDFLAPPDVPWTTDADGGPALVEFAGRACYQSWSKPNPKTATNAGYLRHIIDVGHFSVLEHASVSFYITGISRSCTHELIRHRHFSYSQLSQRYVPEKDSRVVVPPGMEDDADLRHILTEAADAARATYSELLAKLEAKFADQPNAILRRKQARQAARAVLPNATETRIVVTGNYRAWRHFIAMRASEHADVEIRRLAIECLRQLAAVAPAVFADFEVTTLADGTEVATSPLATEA
Method in brief: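 Compounds tested at a single 50 μM dose on purified M. tuberculosis ThyX with 20 μM mTHF, 10 μM FAD, 500 μM NADPH. [5-3H]dUMP (13 Ci/mmol, stock 2 μM) added to start, 10 min at room temperature, TCA/dUMP stop, charcoal cleanup, tritiated water counted by scintillation; percent inhibition relative to control.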

[2] = target: T2, Flavin-dependent thymidylate synthase (Mycobacterium tuberculosis, UniProt P9WG57); experiment: Inhibition of Mycobacterium tuberculosis ThyX-mediated dTMP synthesis using [5-3H]dUMP as substrate after 10 mins by liquid scintillation counting
T2 sequence (P9WG57 whole entry): T1 sequence (whole entry)
Method in brief: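 Purified M. tuberculosis ThyX with 20 μM mTHF, 10 μM FAD and 500 μM NADPH; reaction started with [5-3H]dUMP (13 Ci/mmol, stock 2 μM), run 10 min at room temperature, stopped with TCA/dUMP. Unreacted substrate removed with activated charcoal (15 min on ice, then centrifugation); tritiated water in supernatant counted. IC50 from dose-response curves of percent activity versus control.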

[3] = target: T3, Thymidylate synthase ThyA (Mycobacterium tuberculosis, UniProt P9WFR9); experiment: Inhibition of Mycobacterium tuberculosis His-tagged ThyA-mediated dTMP synthesis expressed in BL21 (DE3) Escherichia coli RbCl cells after 30 mins by photometric assay
T3 sequence (P9WFR9 whole entry): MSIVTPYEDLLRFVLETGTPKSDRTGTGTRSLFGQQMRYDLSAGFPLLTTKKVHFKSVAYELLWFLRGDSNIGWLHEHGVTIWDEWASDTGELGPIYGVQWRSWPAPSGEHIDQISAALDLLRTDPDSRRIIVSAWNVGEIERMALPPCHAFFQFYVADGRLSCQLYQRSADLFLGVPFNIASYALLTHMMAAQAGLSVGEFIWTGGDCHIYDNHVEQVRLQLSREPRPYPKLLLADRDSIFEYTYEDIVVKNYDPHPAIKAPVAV

| SMILES | inhibition [1] [%] | IC50 [2] [µM] | IC50 [3] [µM] |
| --- | --- | --- | --- |
| CCCCCCCC(=O)NCC#Cc1cn([C@H]2C[C@H](O)[C@@H](COP(=O)(O)O)O2)c(=O)[nH]c1=O | 92.8 | 0.91 | > 50 |
| COc1cccc(-c2cn([C@H]3C[C@H](O)[C@@H](COP(=O)(O)O)O3)c(=O)[nH]c2=O)c1 | 16 | > 50 | > 50 |
| CCCCNC(=O)CCCCC#Cc1cn([C@@H]2O[C@H](COP(=O)(O)O)[C@@H](O)[C@@H]2O)c(=O)[nH]c1=O | 21 | > 50 | > 50 |
| O=c1[nH]c(=O)n([C@H]2C[C@H](O)[C@@H](COP(=O)(O)O)O2)cc1F | 95.1 | 0.29 | 0.57 |
| O=c1[nH]c(=O)n([C@H]2C[C@H](O)[C@@H](COP(=O)(O)O)O2)cc1-c1ccc(F)cc1 | 74 | 10 | > 50 |
| CCCCCC(=O)NCC#Cc1cn([C@H]2C[C@H](O)[C@@H](COP(=O)(O)O)O2)c(=O)[nH]c1=O | 89.9 | 8.61 | > 50 |
| N#C/C=C/c1cn([C@H]2C[C@H](O)[C@@H](COP(=O)(O)O)O2)c(=O)[nH]c1=O | 81.3 | 7.4 | > 50 |
| CCCCCCNC(=O)NCC#Cc1cn([C@H]2C[C@H](O)[C@@H](COP(=O)(O)O)O2)c(=O)[nH]c1=O | 90.9 | 4.84 | > 50 |
| CCCCCCCCCCC#Cc1cn([C@H]2C[C@H](O)[C@@H](COP(=O)(O)O)O2)c(=O)[nH]c1=O | 82.6 | 27.8 | > 50 |
| CCCCNC(=O)CCCCC#Cc1cn([C@H]2C[C@H](O)[C@@H](COP(=O)(O)O)O2)c(=O)[nH]c1=O | 74.6 | 8.03 | > 50 |
| O=C(Cc1ccccc1)NCC#Cc1cn([C@H]2C[C@H](O)[C@@H](COP(=O)(O)O)O2)c(=O)[nH]c1=O | 86.9 | 7.3 | > 50 |
| CCCCCCCCCCC#Cc1cn([C@@H]2O[C@H](COP(=O)(O)O)[C@@H](O)[C@@H]2O)c(=O)[nH]c1=O | 19 | > 50 | > 50 |
| CCCCCCCS(=O)(=O)NCC#Cc1cn([C@H]2C[C@H](O)[C@@H](COP(=O)(O)O)O2)c(=O)[nH]c1=O | 84.7 | 6.93 | > 50 |
| CCCC(=O)NCC#Cc1cn([C@H]2C[C@H](O)[C@@H](COP(=O)(O)O)O2)c(=O)[nH]c1=O | 72 | 26.2 | > 50 |
